Test results reported in ChEMBL document CHEMBL4251598, “Development of novel bis-pyrazole derivatives as antitumor agents with potent apoptosis induction effects and DNA damage” (Eur J Med Chem, 2018).
Active and inactive are the calls of the source.

What was measured:
SGC-7901 [1] = test: Antiproliferative activity against human SGC7901 cells after 72 hrs by MTT assay; format: functional, cell-based; conditions: SGC-7901, 72 h
In short: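 Cells in DMEM with 10% FBS, 10^4 cells/mL, adhered overnight at 37 °C, 5% CO2. Treated in triplicate with a range of concentrations for 72 h. MTT (5 mg/mL solution) added for the last 4 h, formazan dissolved in DMSO, absorbance read at 570 nm. IC50 calculated from percent inhibition. Mean ± SD of three independent experiments.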

SGC-7901 [2] = test: Potency index, ratio of ADM IC50 to compound IC50 for human SGC7901 cells; format: functional
L02 = test: Cytotoxicity against human LO2 cells assessed as reduction in cell survival at 0.2 to 5 uM after 72 hrs by MTT assay; format: cell-based; conditions: l02, 72 h
In short: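 LO2 normal liver cells in DMEM with 10% FBS, plated at 10^4 cells/mL, adhered overnight. Exposed to graded concentrations for 72 h alongside SMMC-7721. MTT added for the last 4 h, formazan dissolved in DMSO, A570 read. Percent inhibition, mean ± SD of three independent experiments.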

SMMC-7721 [3] = test: Induction of apoptosis in human SMMC7721 cells assessed as apoptotic cells at 0.8 uM after 72 hrs by FITC-Annexin-V/7AAD/propidium iodide staining based flow cytometry relative to control; format: functional
In short: (§1)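 SMMC-7721 cells cultured overnight, then treated in triplicate with 0.2, 0.8 or 3.2 μM, vehicle, or ADM (3.2 μM) for 72 h. Stained with annexin V and PI (methods section: APC-annexin V/7-AAD) for 15 min at room temperature. Mean ± SD of three independent experiments.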

SMMC-7721 [4] = test: Induction of apoptosis in human SMMC7721 cells assessed as apoptotic cells at 3.2 uM after 72 hrs by FITC-Annexin-V/7AAD/propidium iodide staining based flow cytometry relative to control; format: functional; in short: as §1
SMMC-7721 [5] = test: Induction of apoptosis in human SMMC7721 cells assessed as apoptotic cells after 72 hrs by FITC-Annexin-V/7AAD/propidium iodide staining based flow cytometry; format: functional, cell-based; in short: as §1
SMMC-7721 [6] = test: Induction of apoptosis in human SMMC7721 cells assessed as increase in Bax expression after 72 hrs by Western blot analysis; format: functional, cell-based
In short: (§2)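 Sub-confluent SMMC-7721 cells treated with vehicle, compound or ADM at indicated concentrations for 72 h. Lysed on ice in NP-40/deoxycholate/SDS buffer with PMSF and leupeptin. Up to 50 µg protein run on SDS-PAGE, transferred to PVDF and probed with specific antibodies; ECL detection. Bands quantified by densitometry relative to β-actin, mean ± SD of three experiments.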

SMMC-7721 [7] = test: Induction of apoptosis in human SMMC7721 cells assessed as reduction in Bcl2 expression after 72 hrs by Western blot analysis; format: functional, cell-based; in short: as §2
SMMC-7721 [8] = test: Induction of apoptosis in human SMMC7721 cells assessed as increase in cleaved caspase-3 expression at 3.2 uM after 72 hrs by Western blot analysis relative to control; format: functional, cell-based; in short: as §2
SMMC-7721 [9] = test: Induction of apoptosis in human SMMC7721 cells assessed as increase in cleaved PARP expression at 3.2 uM after 72 hrs by Western blot analysis relative to control; format: functional, cell-based; in short: as §2
[10] = molecular target: Cellular tumor antigen p53 (Homo sapiens) (UniProt P04637); test: Induction of p53 phosphorylation at Ser15 in human SMMC7721 cells after 72 hrs by Western blot analysis; format: cell-based
In short: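 SMMC-7721 cells treated with vehicle, compound at 0.2, 0.8 or 3.2 μM, or ADM for 72 h. Lysates immunoblotted for H2AX pS139, p-p53 (Ser15), total p53 and β-actin, with ECL detection. Signals quantified by densitometry relative to β-actin, mean ± SD of three experiments.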

[11] = Acute toxicity in ICR mouse assessed as survival at 312.5 mg/kg, ip measured on day 14; format: organism-based; conditions: in vivo
In short: (§3)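 Female ICR mice, 10 per group, single intraperitoneal injection at 488.3, 390.6, 312.5, 250 or 200 mg/kg, or vehicle control. Survival, eating, drinking, body weight and activity were monitored for up to 14 days after dosing. MTD was defined as the highest dose giving no drug-related moribund state or death, with temporary body-weight loss within 20%. LD50 was calculated from mortality.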

[12] = Acute toxicity in ICR mouse assessed as survival at 250 mg/kg, ip measured on day 14; format: organism-based; conditions: in vivo; in short: as §3
[13] = Acute toxicity in ICR mouse assessed as survival at 200 mg/kg, ip measured on day 14; format: organism-based; conditions: in vivo; in short: as §3
SMMC-7721 [14] = test: Antitumor activity against human SMMC7721 cells xenografted in BALB/c mouse assessed as tumor growth inhibition at 30 mg/kg, ip measured after 19 days relative to control; format: functional; conditions: SMMC-7721, ip, 456 h, read-out: TGI
In short: (§4)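 Female BALB/c nude mice, 5-6 weeks old, inoculated subcutaneously with 10^6 SMMC-7721 cells. At 50-100 mm³ tumours, mice were randomized to ip compound (15 or 30 mg/kg), ADM (15 mg/kg) or vehicle, n = 6 per group. Caliper volume ½(L×W²) measured every 3 days to day 19, with body weight monitored. Tumours excised and weighed at the end.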

SMMC-7721 [15] = test: Antitumor activity against human SMMC7721 cells xenografted in ip dosed BALB/c mouse assessed as tumor growth inhibition measured every 3 days up to 19 days post dose; format: functional, organism-based; in short: as §4
SMMC-7721 [16] = test: Potency index, ratio of 5-FU IC50 to compound IC50 for human SMMC7721 cells; format: functional
SGC-7901 [17] = test: Potency index, ratio of 5-FU IC50 to compound IC50 for human SGC7901 cells; format: functional
HCT-116 = test: Potency index, ratio of 5-FU IC50 to compound IC50 for human HCT116 cells; format: functional
SMMC-7721 [18] = test: Induction of apoptosis in human SMMC7721 cells assessed as increase in cleaved caspase-3 expression at 0.2 to 3.2 uM after 72 hrs by Western blot analysis relative to control; format: functional, cell-based; in short: as §2
[19] = Acute toxicity in ICR mouse at 200 to 488.3 mg/kg, ip; format: organism-based; conditions: in vivo; in short: as §3
Mus musculus [20] = test: Acute toxicity in ICR mouse assessed as effect on eating behaviour at 200 mg/kg, ip measured up to 14 days post dose; format: organism-based; conditions: in vivo, 336 h; in short: as §3
Mus musculus [21] = test: Acute toxicity in ICR mouse assessed as effect on body weight at 200 mg/kg, ip measured up to 14 days post dose; format: organism-based; conditions: in vivo, 336 h; in short: as §3
Mus musculus [22] = test: Acute toxicity in ICR mouse assessed as effect on animal activity at 200 mg/kg, ip measured up to 14 days post dose; format: organism-based; conditions: in vivo, 336 h; in short: as §3
Mus musculus [23] = test: Acute toxicity in ICR mouse assessed as mouse mortality level at 200 to 488.3 mg/kg, ip measured at 1 to 4 hrs post dose; format: organism-based; conditions: in vivo; in short: as §3
Mus musculus [24] = test: Acute toxicity in ICR mouse assessed as mouse mortality level at 200, ip measured on day 1 to 3 days post dose; format: organism-based; conditions: in vivo; in short: as §3
Mus musculus [25] = test: Acute toxicity in ICR mouse assessed as mouse mortality level at 312.5 mg/kg, ip measured on day 3 post dose; format: organism-based; conditions: in vivo; in short: as §3
Mus musculus [26] = test: Acute toxicity in ICR mouse assessed as mouse mortality level at 200 to 312.5 mg/kg, ip measured on day 5 to 14 post dose; format: organism-based; conditions: in vivo; in short: as §3

Chain of Cellular tumor antigen p53 (Homo sapiens) (P04637 whole entry, looked up): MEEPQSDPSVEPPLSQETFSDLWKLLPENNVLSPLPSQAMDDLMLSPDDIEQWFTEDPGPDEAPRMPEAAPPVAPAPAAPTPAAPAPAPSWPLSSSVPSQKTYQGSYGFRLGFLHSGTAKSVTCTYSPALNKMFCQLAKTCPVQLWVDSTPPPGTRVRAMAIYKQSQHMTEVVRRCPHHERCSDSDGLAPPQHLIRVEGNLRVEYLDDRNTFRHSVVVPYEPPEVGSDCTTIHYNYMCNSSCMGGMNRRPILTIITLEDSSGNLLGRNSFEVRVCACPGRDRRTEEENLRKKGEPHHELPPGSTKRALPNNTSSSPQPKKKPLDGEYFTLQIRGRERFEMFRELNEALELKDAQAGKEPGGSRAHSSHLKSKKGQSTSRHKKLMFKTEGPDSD

Structure (SMILES): COc1ccc(Oc2c(/C=N\OCc3c(Cl)c(-c4ccc(Cl)cc4)nn3C)c(C)nn2C)cc1
- IC50 (SGC-7901 [1]): 2.01 µM
- Ratio IC50 (SGC-7901 [2]): 2 - 3
- Activity (L02): Non-Toxic
- Activity (SMMC-7721 [3]): 49.2%
- Activity (SMMC-7721 [4]): 63.2%
- Activity (SMMC-7721 [5]): Dose-dependent effect
- Activity (SMMC-7721 [6]): Dose-dependent effect
- Activity (SMMC-7721 [7]): Dose-dependent effect
- Activity (SMMC-7721 [8]): Active
- Activity (SMMC-7721 [9]): Active
- Activity [10]: Dose-dependent effect
- survival at 14 day [11]: 60%
- survival at 14 day [12]: 70%
- survival at 14 day [13]: 100%
- inhibition in vivo at 30 mg/kg (SMMC-7721 [14]): 65.3%
- TGI (SMMC-7721 [15]): Dose-dependent effect
- Ratio IC50 (SMMC-7721 [16]): 17 - 50
- Ratio IC50 (SGC-7901 [17]): 17 - 50
- Ratio IC50 (HCT-116): 17 - 50
- Activity (SMMC-7721 [18]): Active
- LD50 [19]: 350 mg/kg
- Activity (Mus musculus [20]): Non-Toxic
- Activity (Mus musculus [21]): Non-Toxic
- Activity (Mus musculus [22]): Non-Toxic
- Activity (Mus musculus [23]): Non-Toxic
- Activity (Mus musculus [24]): Non-Toxic
- Activity (Mus musculus [25]): Non-Toxic
- Activity (Mus musculus [26]): Non-Toxic
